Results as given in ChEMBL document CHEMBL1138683 (J Med Chem, 2004).

Columns and labels:
[1] = tested on: Rattus norvegicus; experiment: Quantitative Anticonvulsant activity administered orally to rat for subcutaneous metrazol test; format: functional
Outline: (§1)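 Oral dosing in rats with compound dissolved or suspended in 0.5% methylcellulose (0.04 mL per 10 g body weight). […] Protective index taken as TD50/ED50 for each test.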

[2] = tested on: Rattus norvegicus; experiment: Anticonvulsant activity after oral administration of 30 mg/kg dose after 15 min in rats;+means 25% of the animals protected; format: functional, organism-based; set-up: dose 30 mg/kg
Outline: (§2)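 Oral dosing of rats at a single dose, compound dissolved or suspended in 0.5% methylcellulose. Protection in the MES or scMet test checked 15 min, 30 min, 1 h, 2 h and 4 h after dosing. Scored as 25/50/75/100% of animals protected (+ to ++++), – for none.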

[3] = tested on: Mus musculus; experiment: Anti convulsant activity administered intra peritoneally to mouse for subcutaneous metrazol test at 4 hr after the drug administered with dose of 100 mg/kg; 0/1= No of animals protected /No of animals tested; format: functional
[4] = tested on: Rattus norvegicus; experiment: Anticonvulsant activity after oral administration of 30 mg/kg dose after 2 hr in rats; ++++ means 100% of the animals protected; format: functional, organism-based; set-up: dose 30 mg/kg; outline: as §2
[5] = Anti convulsant activity administered intra peritoneally to mouse for toxicity at 4 hr with dose of 300 mg/kg; 1/2= No of animals exhibiting toxicity /No of animals tested; format: organism-based; set-up: dose 300 mg/kg; conditions: in vivo, ip
[6] = Anti convulsant activity administered intra peritoneally to mouse for toxicity at 0.5 hr with dose of 30 mg/kg; 0/4= No of animals exhibiting toxicity /No of animals tested; format: organism-based; set-up: dose 30 mg/kg; conditions: in vivo, ip
[7] = Anti convulsant activity administered intra peritoneally to mouse for toxicity at 0.5 hr with dose of 100 mg/kg; 0/8= No of animals exhibiting toxicity /No of animals tested; format: organism-based; set-up: dose 100 mg/kg; conditions: in vivo, ip
[8] = tested on: Mus musculus; experiment: Quantitative Anticonvulsant activity administered intraperitoneally to mouse for protective index in subcutaneous metrazol test; format: functional
Outline: (§3)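 Mice dosed intraperitoneally with compound dissolved or suspended in 0.5% methylcellulose (0.01 mL per gram body weight). […] Protective index calculated as TD50/ED50 for each seizure test.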

[9] = tested on: Mus musculus; experiment: Anticonvulsant activity administered intraperitoneally to mouse for toxicity at 4 hr with dose of 30 mg/kg; format: functional; conditions: route intraperitoneal
Outline: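 Mice given compound i.p. at 30, 100 or 300 mg/kg, dissolved or suspended in 0.5% methylcellulose. Toxicity scored 0.5 h and 4 h after dosing, recorded as number of animals showing toxicity per number tested.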

[10] = tested on: Mus musculus; experiment: Anti convulsant activity administered intra peritoneally to mouse at maximal electroshock test at 0.5 hr after the drug administered with dose of 300 mg/kg; 1/1= No of animals protected /No of animals tested; format: functional
[11] = tested on: Mus musculus; experiment: Anti convulsant activity administered intra peritoneally to mouse for subcutaneous metrazol test at 0.5 h with dose of 300 mg/kg; 0/1= No of animals protected /No of animals tested; format: functional
[12] = tested on: Mus musculus; experiment: Quantitative Anticonvulsant activity administered intraperitoneally to mouse for protective index in maximal electro shock test;TD50/ED50; format: functional; outline: as §3
[13] = tested on: Rattus norvegicus; experiment: Anticonvulsant activity after oral administration of 30 mg/kg dose after 4 hr in rats; + means 25% of the animals protected; format: functional, organism-based; set-up: dose 30 mg/kg; outline: as §2
[14] = tested on: Mus musculus; experiment: Quantitative Anticonvulsant activity administered intraperitoneally to mouse for maximal electro shock test; The interval in parenthesis stands for 95% confidence interval; format: functional; conditions: ip; outline: as §3
[15] = Anti convulsant activity administered intra peritoneally to mouse for toxicity at 0.5 hr with dose of 300 mg/kg; 0/4= No of animals exhibiting toxicity /No of animals tested; format: organism-based; set-up: dose 300 mg/kg; conditions: in vivo, ip
[16] = tested on: Rattus norvegicus; experiment: Quantitative Anticonvulsant activity administered orally to rat for protective index in subcutaneous metrazol test; format: functional; outline: as §1
[17] = tested on: Mus musculus; experiment: Anti convulsant activity administered intra peritoneally to mouse at maximal electroshock test at 4 hr after the drug administered with dose of 100 mg/kg; 0/3= No of animals protected /No of animals tested; format: functional
[18] = tested on: Rattus norvegicus; experiment: Anticonvulsant activity after oral administration of 30 mg/kg dose after 30 min in rats; ++ means 50% of the animals protected; format: functional, organism-based; set-up: dose 30 mg/kg; outline: as §2
[19] = tested on: Mus musculus; experiment: Anti convulsant activity administered intra peritoneally to mouse at maximal electroshock test at 0.5 hr after the drug administered with dose of 100 mg/kg; 3/3= No of animals protected /No of animals tested; format: functional
[20] = tested on: Rattus norvegicus; experiment: Quantitative Anticonvulsant activity administered orally to rat at maximal electro shock test; the interval in parenthesis stands for 95% confidence interval; format: functional; conditions: po; outline: as §1
[21] = tested on: Rattus norvegicus; experiment: Quantitative Anticonvulsant activity administered orally to rat for protective index in maximal electro shock test;TD50/ED50; format: functional; outline: as §1
[22] = tested on: Mus musculus; experiment: Anti convulsant activity administered intra peritoneally to mouse at maximal electroshock test at 4 hr after the drug administered with dose of 100 mg/kg; 0/1= No of animals protected /No of animals tested; format: functional
[23] = tested on: Mus musculus; experiment: Anti convulsant activity administered intra peritoneally to mouse for subcutaneous metrazol test at 0.5 hr with dose of 30 mg/kg; 0/1= No of animals protected /No of animals tested; format: functional
[24] = tested on: Mus musculus; experiment: Anti convulsant activity administered intra peritoneally to mouse at maximal electroshock test at 4 hr after the drug administered with dose of 300 mg/kg; 1/1= No of animals protected /No of animals tested; format: functional
[25] = Anti convulsant activity administered intra peritoneally to mouse for toxicity at 4 hr with dose of 100 mg/kg; 0/4= No of animals exhibiting toxicity /No of animals tested; format: organism-based; set-up: dose 100 mg/kg; conditions: in vivo, ip
[26] = tested on: Rattus norvegicus; experiment: Anticonvulsant activity after oral administration of 30 mg/kg dose after 1 hr in rats; +++ means 75% of the animals protected; format: functional, organism-based; set-up: dose 30 mg/kg; outline: as §2
[27] = tested on: Mus musculus; experiment: Anti convulsant activity administered intra peritoneally to mouse for subcutaneous metrazol test at 4 hr after the drug administered with dose of 30 mg/kg; 0/1= No of animals protected /No of animals tested; format: functional; conditions: route intraperitoneal
[28] = Quantitative Anticonvulsant activity administered intraperitoneally to mouse for toxicity; conditions: in vivo, ip; outline: as §3
[29] = tested on: Mus musculus; experiment: Anti convulsant activity administered intra peritoneally to mouse at maximal electroshock test at 0.5 h after the drug administered with dose of 30 mg/kg; 0/1= No of animals protected /No of animals tested; format: functional
[30] = tested on: Rattus norvegicus; experiment: Anticonvulsant activity after oral administration of 50 mg/kg dose after 15 min in rats; +++ means 75% of the animals protected; format: functional, organism-based; set-up: dose 50 mg/kg; outline: as §2
[31] = tested on: Mus musculus; experiment: Anti convulsant activity administered intra peritoneally to mouse for subcutaneous metrazol test at 4 hr with dose of 300 mg/kg; 3/5= No of animals protected /No of animals tested; format: functional
[32] = tested on: Mus musculus; experiment: Anti convulsant activity administered intra peritoneally to mouse at maximal electroshock test at 4 hr after the drug administered with dose of 30 mg/kg; 0/1= No of animals protected /No of animals tested; format: functional
[33] = tested on: Rattus norvegicus; experiment: Anticonvulsant activity after oral administration of 50 mg/kg dose after 30 min in rats; ++ means 50% of the animals protected; format: functional, organism-based; set-up: dose 50 mg/kg
Outline: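 Rats dosed orally with compound dissolved or suspended in 0.5% methylcellulose (0.04 mL per 10 g body weight). Anticonvulsant protection (MES or scMet) and toxicity scored at 15 min, 30 min, 1 h, 2 h and 4 h after dosing. Graded in steps of 25% of animals protected or showing toxicity.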

## CC1(C)C(C(=O)NC(N)=O)C1(C)C [2,2,3,3-TETRAMETHYLCYCLOPROPANECARBONYLUREA]
[1]
  ED50: 92 mg/kg
[2]
  Activity: 100% of the animals protected
[3]
  Activity: 0
[4]
  Activity: 100% of the animals protected
[5]
  Toxicity: 1
[6]
  Toxicity: 0
[7]
  Toxicity: 0
[8]
  Anticonvulsant: 1.6
[9]
  Toxicity: 0
[10]
  Activity: 1
[11]
  Activity: 0
[12]
  Ratio: 1.9
[13]
  Activity: 100% of the animals protected
[14]
  ED50: 90 mg/kg
[15]
  Toxicity: 0
[16]
  Activity: 5.9
[17]
  Activity: 0
[18]
  Activity: 100% of the animals protected
[19]
  Activity: 3
[20]
  ED50: 29 mg/kg
[21]
  Ratio: 18.5
[22]
  Activity: 0
[23]
  Activity: 0
[24]
  Activity: 1
[25]
  Toxicity: 0
[26]
  Activity: 100% of the animals protected
[27]
  Activity: 0
[28]
  TD50: 168 mg/kg
[29]
  Activity: 0
[30]
  Anticonvulsant Activity: 75% of the animals protected
[31]
  Activity: 3
[32]
  Activity: 0
[33]
  Activity: 100% of the animals protected
